The source of these data is ChEMBL document CHEMBL1147912, “1-(1,3-Benzodioxol-5-ylmethyl)-3-[4-(1H-imidazol-1-yl)phenoxy]-piperidine analogs as potent and selective inhibitors of nitric oxide formation” (Bioorg Med Chem Lett, 2007).

One series concerns A 172. Description: Inhibition of nitric oxide formation in human A172 cells. The format is functional, cell-based. The method, boiled down: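 Human A172 cells were stimulated with cytokines to induce NO formation, with compound present. Nitrite/NO produced was read with Griess reagent and IC50 determined.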
In series [1] the target is Nitric oxide synthase, inducible (Homo sapiens, UniProt P35228). Description: Inhibition of tetracycline-induced iNOS expressed in SF9 cells. An outline of the steps:
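SF9 cells transfected with iNOS in a tetracycline-inducible system, expression induced by tetracycline. NOS activity was measured as conversion of radiolabeled arginine to radiolabeled citrulline. IC50 was averaged over at least two separate experiments unless noted otherwise.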

For the next series, the system named is Rattus norvegicus. Description: AUC (infinity) in rat at 2 mg/kg, iv. It counts as ADME, organism-based, Plasma. Also noted: time infinity, dose 2 mg/kg, route intravenous. As to conditions: in vivo. An outline of the steps:
(§1)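 Rat, intravenous dose of 2 mg/kg. Readouts were half-life, clearance, steady-state volume of distribution and AUC to infinity.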

Series [2] can be described thus: AUC (infinity) in rat at 10 mg/kg, po. The format is ADME, organism-based. Also noted: time infinity, dose 10 mg/kg, route oral. As to conditions: plasma. The method, boiled down:
(§2)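 Rat, oral dose of 10 mg/kg. Readouts were Cmax, terminal half-life, AUC to infinity and oral bioavailability (%F).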

Series [3] can be described thus: Half life in rat at 10 mg/kg, po. It counts as ADME, organism-based. Also noted: dose 10 mg/kg, route oral. As to conditions: in vivo. An outline of the steps:
as §2

Series [4] can be described thus: Half life in rat at 2 mg/kg, iv. The format is ADME, organism-based. As to conditions: in vivo. Also noted: dose 2 mg/kg, route intravenous. The method, boiled down:
as §1

Series [5] in a line: Clearance in rat at 2 mg/kg, iv. The format is ADME, organism-based. Also noted: dose 2 mg/kg, route intravenous. Particulars: in vivo. An outline of the steps: as §1
Series [6] in a line: Bioavailability in rat at 10 mg/kg, po. It counts as ADME, organism-based. Particulars: in vivo. The method, boiled down: as §2
Series [7] can be described thus: Metabolic stability in human liver microsomes after 3 hrs. The format is ADME, Microsome. As to conditions: read-out: Stability. The method, boiled down: (§3)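 Compound incubated with rat, dog or human liver microsomes for 3 h. Stability was reported as percent parent remaining.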
On the technique in general: Microsomes from liver hold many membrane-bound enzymes, among them those of drug oxidation.

Series [8] is described as follows: Metabolic stability in dog liver microsomes after 3 hrs. It counts as ADME, Canis lupus familiaris, Microsome. Particulars: read-out: Stability. The method, boiled down:
as §3

Series [9] is described as follows: Volume of distribution at steady state in rat at 2 mg/kg, iv. The format is ADME, organism-based. Also noted: dose 2 mg/kg, route intravenous. Particulars: in vivo, read-out: Vss. An outline of the steps:
as §1

A short description of series [10]: Metabolic stability in rat liver microsomes after 3 hrs. The format is ADME, Microsome. As to conditions: read-out: Stability. The method, boiled down: as §3
A short description of series [11]: Cmax in rat at 10 mg/kg, po. As to conditions: in vivo. The format is ADME, organism-based. Also noted: dose 10 mg/kg, route oral. An outline of the steps:
as §2

Nitric oxide synthase, inducible, sequence (P35228 whole entry): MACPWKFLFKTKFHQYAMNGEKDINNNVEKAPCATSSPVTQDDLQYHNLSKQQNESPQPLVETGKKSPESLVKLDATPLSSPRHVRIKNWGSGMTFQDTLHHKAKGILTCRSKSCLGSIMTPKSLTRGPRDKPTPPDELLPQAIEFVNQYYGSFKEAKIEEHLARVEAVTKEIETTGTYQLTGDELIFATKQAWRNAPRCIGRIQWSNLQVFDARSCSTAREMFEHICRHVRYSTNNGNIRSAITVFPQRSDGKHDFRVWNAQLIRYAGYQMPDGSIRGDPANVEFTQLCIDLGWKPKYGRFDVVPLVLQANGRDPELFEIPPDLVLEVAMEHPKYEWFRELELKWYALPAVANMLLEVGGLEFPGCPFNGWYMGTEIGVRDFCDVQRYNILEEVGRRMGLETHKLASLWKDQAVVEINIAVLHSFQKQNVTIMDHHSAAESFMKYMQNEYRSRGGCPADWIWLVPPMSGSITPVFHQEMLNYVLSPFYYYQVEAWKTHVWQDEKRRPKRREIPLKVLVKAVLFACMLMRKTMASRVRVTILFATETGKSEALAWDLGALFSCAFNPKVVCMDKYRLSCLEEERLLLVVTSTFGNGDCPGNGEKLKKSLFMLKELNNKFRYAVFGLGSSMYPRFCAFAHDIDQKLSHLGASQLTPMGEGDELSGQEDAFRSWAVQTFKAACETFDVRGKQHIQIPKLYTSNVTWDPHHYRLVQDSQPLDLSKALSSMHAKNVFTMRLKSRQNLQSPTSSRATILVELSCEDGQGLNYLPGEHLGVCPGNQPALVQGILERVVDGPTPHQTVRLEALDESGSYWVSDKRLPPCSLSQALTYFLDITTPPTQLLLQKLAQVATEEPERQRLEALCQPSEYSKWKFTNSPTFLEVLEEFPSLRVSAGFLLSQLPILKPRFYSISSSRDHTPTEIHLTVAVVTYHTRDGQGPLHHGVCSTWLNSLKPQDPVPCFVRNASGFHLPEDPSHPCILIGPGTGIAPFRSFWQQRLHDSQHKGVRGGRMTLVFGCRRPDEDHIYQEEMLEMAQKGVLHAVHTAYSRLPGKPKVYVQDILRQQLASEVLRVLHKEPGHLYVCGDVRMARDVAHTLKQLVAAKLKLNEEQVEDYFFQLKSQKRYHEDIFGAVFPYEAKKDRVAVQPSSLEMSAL

In the case of `c1cn(-c2ccc(OCCNCc3ccc4c(c3)OCO4)cc2)cn1`, it took 240 nM to reach half-maximal inhibition with A 172 (IC50).

In the case of `O=C(O)CN(CCOc1ccc(-n2ccnc2)cc1)Cc1ccc2c(c1)OCO2`, the half-inhibitory concentration (IC50) (commonly the point on the concentration scale where inhibition reaches its midpoint) with A 172 was over 10000 nM.

In the series on A 172, `c1cn(-c2ccc(OCCN(Cc3ccc4c(c3)OCO4)Cc3ccc4c(c3)OCO4)cc2)cn1` had a concentration for half-maximal inhibition (IC50) of 1500 nM.

Consider `O=C(CN(CCOc1ccc(-n2ccnc2)cc1)Cc1ccc2c(c1)OCO2)NCc1ccc2c(c1)OCO2`, for which the half-inhibitory concentration (IC50) in the series on A 172 was 640 nM.

Consider `c1cn(-c2ccc(OC3CCCN(Cc4ccc5c(c4)OCO5)C3)cc2)cn1` (stereo unspecified), for which the IC50 came to 250 nM in series [1] and 57 nM in the series with A 172.

On to `c1cn(-c2ccc(O[C@@H]3CCCN(Cc4ccc5c(c4)OCO5)C3)cc2)cn1`, for which the IC50 in the series on A 172 is 1700 nM.

For `c1cn(-c2ccc(O[C@H]3CCCN(Cc4ccc5c(c4)OCO5)C3)cc2)cn1`, the IC50 in [1] came to 72 nM; in the series on A 172, 9 nM. Also, the AUC (as a rule, the area under the concentration-time curve, a measure of exposure) in the series with Rattus norvegicus was 280 ng·h/mL. Further, the AUC(0-inf) (as a rule, the area under the concentration-time curve extrapolated to infinity) in series [2] amounted to 2600 ng·h/mL. Further, the half-life (as a rule, how long it takes for the measured level to halve) in series [3] is 2.9 h; in series [4] it was 2.2 h. The clearance (in general, the rate of elimination divided by the concentration) in series [5] worked out at 128 mL/min/kg. The bioavailability (usually dose-corrected exposure relative to a reference, in per cent) in series [6] came out at 100%. For the same molecule, the remaining at 3 h in [7] was 31%; in [8], 89%; in series [10], 47%. The Vd in [9] was 21 L/kg. Moreover, the highest level in [11] (Cmax) was 800 ng/mL.

The molecule `c1cn(-c2ccc(O[C@H]3CCN(Cc4ccc5c(c4)OCO5)C3)cc2)cn1` had an IC50 in the series with A 172 of 1600 nM.

Consider `c1cn(-c2ccc(NC3CCCN(Cc4ccc5c(c4)OCO5)C3)cc2)cn1` (stereo unspecified), for which the results for the IC50 (in [1]; in the series on A 172) were 120 nM and 10 nM, respectively.

For `c1cn(-c2ccc(OC3CCCN(Cc4ccc5c(c4)OCO5)C3)nn2)cn1` (stereo unspecified), the IC50 in [1] was 590 nM; in the series on A 172, 52 nM.

Take `c1cn(-c2ccc(OCC3CCCN(Cc4ccc5c(c4)OCO5)C3)cc2)cn1` (stereo unspecified): the 50% inhibitory concentration (IC50) in the series on A 172 is over 10000 nM.

As to `c1cn(-c2ccc(OCC3CCCCN3Cc3ccc4c(c3)OCO4)cc2)cn1` (stereo unspecified), the IC50 in [1] was 2200 nM; with A 172 it was 100 nM.

For `CC1CCCCN1CCCNC(=O)CN(CCOc1ccc(-n2ccnc2)cc1)Cc1ccc2c(c1)OCO2` (stereo unspecified), the IC50 in the series on A 172 amounted to 1600 nM.

For `c1cn(-c2ccc(OC3CCN(Cc4ccc5c(c4)OCO5)C3)cc2)cn1` (stereo unspecified), in the series with A 172, the IC50 came to 4200 nM.

Consider `c1cn(-c2ccc(O[C@@H]3CCN(Cc4ccc5c(c4)OCO5)C3)cc2)cn1`, for which, in the series with A 172, the IC50 is over 10000 nM.

Turning to `c1cn(-c2ccc(OC3CCCCN(Cc4ccc5c(c4)OCO5)C3)cc2)cn1` (stereo unspecified), in the series on A 172, inhibition was half-maximal at 78 nM (IC50).

In the case of `c1cn(-c2ccc(OC[C@H]3CCCN3Cc3ccc4c(c3)OCO4)cc2)cn1`, the IC50 came out at 1200 nM in [1] and 250 nM with A 172.

`O=C(CN(CCOc1ccc(-n2ccnc2)cc1)Cc1ccc2c(c1)OCO2)NCc1ccc(C(F)(F)F)cc1` displayed an IC50 in the series on A 172 of 1800 nM.

In the series with A 172, `CCOC(=O)CN(CCOc1ccc(-n2ccnc2)cc1)Cc1ccc2c(c1)OCO2` returned an IC50 of 1200 nM.
